From ChEMBL document CHEMBL1132367, “Synthesis of novel GABA uptake inhibitors. 3. Diaryloxime and diarylvinyl ether derivatives of nipecotic acid and guvacine as anticonvulsant agents” (J Med Chem, 1999)

Experiments:
Mus musculus = species: Mus musculus; assay: Evaluation for Ataxia (neurological toxicity) in mice using a rotarod apparatus.; format: functional
Outline: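 NMRI mice trained 2 min on a rod rotating at 6 rev/min toward the animal, then dosed i.p. with test compound (n = 8/dose) as in the seizure test and placed on the rod. ED50 is the dose producing falls in 50% of mice.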

[1] = target: Sodium- and chloride-dependent GABA transporter 1 (Rattus norvegicus, UniProt P23978); assay: In vitro inhibition of [3H]GABA uptake at the Sodium- and chloride-dependent GABA transporter 1 (GAT-1) uptake site in rat brain synaptosomes; format: subcellular
Outline: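 Rat forebrain homogenised in ice-cold 0.32 M sucrose and spun at 600g for 10 min at 4 °C; pellet resuspended in Na phosphate/glucose buffer, pH 7.4. Synaptosomes (0.1 mg protein) preincubated with compound for 8 min at 30 °C, then 8 min with [3H]-GABA and unlabeled GABA (each […] final). Filtration assay; nipecotic acid defined non-carrier uptake. IC50 from ≥3-point curves; Ki = IC50/(1+[L]/Km), [L] 25 nM, Km 3700 nM.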

[2] = target: GABA transporter (Mus musculus) (UniProt P31650+P31651+P31649+P31648); assay: Dose that protected 50% of the mice against seizures induced by intraperitoneally administered DMCM (15 mg/Kg) 30 min after intraperitoneal administration; format: functional, organism-based
Outline: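 Male or female NMRI mice, 20–25 g, given test compound i.p.; 30 min later DMCM 15 mg/kg i.p. Eight mice per dose. Animals showing no clonic seizures within 15 min counted as protected. ED50 is the dose protecting 50% of mice.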

Compound	ED50 (Mus musculus)	Ki [1]	ED50 [2]
Cc1cc(F)ccc1C(=COCCN1CCC[C@@H](C(=O)O)C1)c1ccc(F)cc1C	14.2 mg/kg	61 nM	3 mg/kg
O=C(O)[C@@H]1CCCN(CCOC=C(c2ccc(F)cc2F)c2ccc(F)cc2F)C1	5.5 mg/kg	132 nM	1.3 mg/kg
